Key:
[1] = target: Bifunctional dihydrofolate reductase-thymidylate synthase (Plasmodium falciparum K1) (UniProt P13922); assay: Ratio of binding affinity for mutant (N51I+C59R+S108N) to that of wild type dihydrofolate reductase
In short: (§1)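 Each ratio is Ki for the mutant PfDHFR divided by Ki for wild-type PfDHFR. The recombinant enzymes were expressed in E. coli BL21(DE3)pLysS and purified on methotrexate-Sepharose. Ki was derived assuming inhibitors compete with substrate binding.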

[2] = tested on: Vero; assay: Relative antiplasmodial activity to cytotoxicity in Plasmodium falciparum V1/S infected Vero cells; assay type: functional
[3] = tested on: BC; assay: Relative antiplasmodial activity to cytotoxicity in Plasmodium falciparum Csl-2 infected BC cells; assay type: functional
[4] = tested on: KB; assay: In vitro cytotoxicity against Plasmodium falciparum infected KB cell line; assay type: functional, cell-based; details: Homo sapiens
In short: (§2)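 Cytotoxicity (IC50, μM) run against three mammalian lines: Vero (African green monkey kidney fibroblasts), KB (human epidermoid carcinoma) and BC (human breast cancer). Testing followed the Skehan et al. protocol.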

[5] = target: Bifunctional dihydrofolate reductase-thymidylate synthase (Plasmodium falciparum K1, UniProt P13922, C59R/N51I/S108N); assay: Binding affinity towards mutant dihydrofolate reductase (N51I+C59R+S108N DHFR) of Plasmodium falciparum
[6] = tested on: Bifunctional dihydrofolate reductase-thymidylate synthase (Plasmodium falciparum K1), P13922 [UNDEFINED MUTATION]; assay: Ratio of binding affinity for mutant (C59R+S108N+I164L) to that of wild type dihydrofolate reductase; in short: as §1
[7] = tested on: KB; assay: Relative antiplasmodial activity to cytotoxicity in Plasmodium falciparum V1/S infected KB cells; assay type: functional
[8] = target: Bifunctional dihydrofolate reductase-thymidylate synthase (Plasmodium falciparum K1, UniProt P13922, C59R/I164L/N51I/S108N); assay: Binding affinity towards mutant dihydrofolate reductase (N51I+C59R+S108N+I164L DHFR) of Plasmodium falciparum
[9] = tested on: Vero; assay: Relative antiplasmodial activity to cytotoxicity in Plasmodium falciparum Csl-2 infected Vero cells; assay type: functional
[10] = target: Bifunctional dihydrofolate reductase-thymidylate synthase (Plasmodium falciparum K1, UniProt P13922, A16V/S108T); assay: Binding affinity towards mutant dihydrofolate reductase (A16V+S108T DHFR) of Plasmodium falciparum.
[11] = tested on: BC; assay: In vitro cytotoxicity against BC cell line.; details: Homo sapiens
[12] = tested on: BC; assay: Relative antiplasmodial activity to cytotoxicity in Plasmodium falciparum TM4/8.2 infected BC cells; assay type: functional
[13] = tested on: KB; assay: Relative antiplasmodial activity to cytotoxicity in Plasmodium falciparum TM4/8.2 infected KB cells; assay type: functional
[14] = tested on: Vero; assay: Relative antiplasmodial activity to cytotoxicity in Plasmodium falciparum TM4/8.2 infected Vero cells; assay type: functional
[15] = tested on: KB; assay: Relative antiplasmodial activity to cytotoxicity in Plasmodium falciparum Csl-2 infected KB cells; assay type: functional
[16] = tested on: Vero; assay: In vitro cytotoxicity against Plasmodium falciparum infected vero cell line.; assay type: functional, cell-based; details: Chlorocebus sabaeus; in short: as §2
[17] = tested on: Bifunctional dihydrofolate reductase-thymidylate synthase (Plasmodium falciparum K1), P13922 [UNDEFINED MUTATION]; assay: Ratio of binding affinity for mutant (A16V+S108T) to that of wild type dihydrofolate reductase; in short: as §1
[18] = tested on: Bifunctional dihydrofolate reductase-thymidylate synthase (Plasmodium falciparum K1), P13922 [UNDEFINED MUTATION]; assay: Ratio of binding affinity for mutant (N51I+C59R+S108N+I164L) to that of wild type dihydrofolate reductase; in short: as §1
[19] = target: Bifunctional dihydrofolate reductase-thymidylate synthase (Plasmodium falciparum K1, UniProt P13922, C59R/I164L/S108N); assay: Binding affinity towards mutant dihydrofolate reductase (C59R+S108N+I164L DHFR) of Plasmodium falciparum
Chain of Bifunctional dihydrofolate reductase-thymidylate synthase (Plasmodium falciparum K1, UniProt P13922, C59R/I164L/S108N) (P13922 whole entry, looked up, stated change not applied): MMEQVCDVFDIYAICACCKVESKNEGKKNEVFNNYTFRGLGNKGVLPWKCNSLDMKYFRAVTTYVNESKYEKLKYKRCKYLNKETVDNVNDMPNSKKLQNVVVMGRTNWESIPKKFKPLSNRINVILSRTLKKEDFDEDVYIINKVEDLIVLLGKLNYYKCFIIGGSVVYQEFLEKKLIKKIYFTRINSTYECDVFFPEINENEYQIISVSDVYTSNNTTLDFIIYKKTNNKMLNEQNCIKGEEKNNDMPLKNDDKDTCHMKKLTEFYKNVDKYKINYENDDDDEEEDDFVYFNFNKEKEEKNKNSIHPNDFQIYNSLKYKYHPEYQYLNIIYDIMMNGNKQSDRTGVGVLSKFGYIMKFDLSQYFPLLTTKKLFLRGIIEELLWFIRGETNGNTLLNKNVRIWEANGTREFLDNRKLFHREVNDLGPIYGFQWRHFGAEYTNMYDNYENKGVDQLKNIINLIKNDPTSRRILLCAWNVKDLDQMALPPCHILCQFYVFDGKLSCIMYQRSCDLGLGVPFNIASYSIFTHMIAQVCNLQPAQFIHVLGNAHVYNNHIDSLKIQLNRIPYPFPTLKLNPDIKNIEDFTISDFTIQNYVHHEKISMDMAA

Chain of Bifunctional dihydrofolate reductase-thymidylate synthase (Plasmodium falciparum K1) (P13922 whole entry, looked up): as the sequence (P13922 whole entry, looked up, stated change not applied) above
Chain of Bifunctional dihydrofolate reductase-thymidylate synthase (Plasmodium falciparum K1, UniProt P13922, C59R/N51I/S108N) (P13922 whole entry, looked up, stated change not applied): as above
Chain of Bifunctional dihydrofolate reductase-thymidylate synthase (Plasmodium falciparum K1, UniProt P13922, C59R/I164L/N51I/S108N) (P13922 whole entry, looked up, stated change not applied): as above
Chain of Bifunctional dihydrofolate reductase-thymidylate synthase (Plasmodium falciparum K1, UniProt P13922, A16V/S108T) (P13922 whole entry, looked up, stated change not applied): as above
Chain of Bifunctional dihydrofolate reductase-thymidylate synthase (Plasmodium falciparum K1), P13922 [UNDEFINED MUTATION] (P13922 whole entry, looked up, stated change not applied): as above

Row | SMILES | Ratio [1] | Safety ratio [2] | Safety ratio [3] | IC50 [4] | Ki [5] | Ratio [6] | Safety ratio [7] | Ki [8] | Safety ratio [9] | Ki [10] | IC50 [11] | Safety ratio [12] | Safety ratio [13] | Safety ratio [14] | Safety ratio [15] | IC50 [16] | Ratio [17] | Ratio [18] | Ki [19]
1 | CCCC1(C)N=C(N)N=C(N)N1c1cccc(Cl)c1 (stereo not drawn) | 2.1 | 454 | 221 | 110000 nM | 9.7 nM | 7.2 | 1.1 | 39.4 nM | >1724 | 471 nM | 64000 nM | 356 | 611 | >2778 | 379 | > 500000 nM | 102 | 8.53 | 33.1 nM
2 | NC1=NC(c2cccc(OCCCOc3cc(Cl)c(Cl)cc3Cl)c2)N(c2cccc(Cl)c2)C(N)=N1 (stereo not drawn) | 0.5 | 2.1 | 1.9 | 7000 nM | 2 nM | 0.6 | 0.8 | 4.5 nM | 3.5 | 2.6 nM | 10000 nM | 3.3 | 2.3 | 6 | 1.3 | 18000 nM | 0.7 | 1.1 | 2.2 nM
3 | NC1=NC(c2cccc(Oc3ccccc3)c2)N(c2cccc(Cl)c2)C(N)=N1 (stereo not drawn) | 2.3 | >13.9 | 2.5 | 4000 nM | 2.5 nM | 2.7 | 1.1 | 5.8 nM | >14.7 | 2.5 nM | 8400 nM | 3.8 | 1.8 | >22.7 | 1.2 | > 50000 nM | 2.3 | 5.3 | 3 nM
4 | NC1=NC(c2ccc(Oc3ccccc3)cc2)N(c2ccc(Cl)cc2)C(N)=N1 (stereo not drawn) | 73.1 | >7.2 | 1.8 | 7000 nM | 29.3 nM | 363 | 1 | 222 nM | >10.4 | 3.8 nM | 8600 nM | 71.7 | 58.3 | >417 | 1.5 | > 50000 nM | 9.5 | 555 | 145 nM
5 | NC1=NC(c2cccc(Oc3ccc(Cl)cc3)c2)N(c2cccc(Cl)c2)C(N)=N1 (stereo not drawn) | 1.5 | 9.7 | 3.2 | 7000 nM | 1.9 nM | 3.9 | 2.2 | 8 nM | 10 | 3.5 nM | 10000 nM | 2.6 | 1.8 | 7.9 | 2.3 | 31000 nM | 2.7 | 6.1 | 5.1 nM
6 | NC1=NC(c2cccc(Oc3ccc(Cl)cc3)c2)N(c2ccc(Cl)cc2)C(N)=N1 (stereo not drawn) | 61.1 | 8.2 | 1.8 | 4000 nM | 85.5 nM | 108 | 1.1 | 121 nM | 7.8 | 7.5 nM | 7000 nM | 2.5 | 1.4 | 11.1 | 1 | 31000 nM | 5.4 | 86.4 | 151 nM
7 | CCCCCCC1(C)N=C(N)N=C(N)N1c1cccc(Cl)c1 (stereo not drawn) | 2.3 | 71.9 | 4.5 | 4000 nM | 5.5 nM | 5 | 1.3 | 15.9 nM | 469 | 101 nM | 2200 nM | 36.7 | 66.7 | 3833 | 8.2 | 230000 nM | 41.9 | 6.58 | 12.1 nM

From ChEMBL document CHEMBL1138835, “Inhibitors of multiple mutants of Plasmodium falciparum dihydrofolate reductase and their antimalarial activities” (J Med Chem, 2004)
